Source: PubChem
TRPN1 ag: zebrafish TRPN1 channel agonists, primary screen, cell-based, HEK293, calcium fluorescence; transient receptor potential cation channel N1 (TRPN1/NompC), Danio rerio; HEK293 zebrafish TRPN1-YFP, Fluo-8 calcium fluorescence; 100% = response to 87 µM carbachol; activation, % at 3 µM; hit rate 0.18% among 220,000;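 active means activation above its plate's cutoff, the mean activation of test wells on that plate plus 3 SD, cut at about 19% in these data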;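 further: 0% = DMSO alone and 100% = 87 µM carbachol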
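Material: zebrafish TRPN1-YFP in HEK293 cells. Doses: one dose of 3 µM, 0.3% DMSO. Incubation: dye 1 h 37 °C plus 30 min RT. Measured by: intracellular calcium fluorescence with Fluo-8.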
TRPML3 agonist: human TRPML3 channel agonists, primary screen, cell-based, HEK293 TRPML3-YFP, Fluo-8 calcium fluorescence, 3 µM | Mucolipin-3 (Homo sapiens), Q8TDD5 | 100% = the carbachol control signal | activation, % at 3 µM | hit rate 0.29% among 220,000 | AID 1448, 2008;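 active means activation above its plate's cutoff, the mean activation of the plate's test wells plus 3 SD, cut at about 12% in these data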;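 further: 0% = DMSO only wells and 100% = carbachol wells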
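Material: TRPML3-YFP stable HEK293 cells | Dosing: One concentration, 3 µM nominal, 0.3% DMSO | Timing: 125 s total fluorescence read per well | Technique: Fluo-8 calcium dye fluorescence, ex 470-495, em 515-575 nm | Measure: Percent activation from peak-to-basal fluorescence ratio, scaled between DMSO and carbachol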
LANA-H2A inh: blockers of LANA interaction with H2A/H2B – biochemical, FP readout, HTS, primary screen | Protein LANA1 (Human herpesvirus 8 type P (isolate GK18)), Q9QR71 | cell-free LANA-H2A/H2B peptide, fluorescence polarization | inhibition, % (test concentration not listed) | hit rate 0.6% among 320,000 | AID 2629, 2010; in the data active means inhibition mostly above about 10%, no sharp cut-off; inactive means mostly below about 6.7%
GPR7 antag: GPR7 receptor antagonists, primary screen, cell-based, fluorescence, single concentration. Neuropeptides B/W receptor type 1 (Homo sapiens), P48145. GPR7-expressing cells, fluorescence antagonist assay. inhibition, % at 4.4 µM. hit rate 1.1% among 290,000; in the data active means inhibition above about 16%, passing the limit was not always enough;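 further: cells stimulated with the agonist NPW; 0% = agonist with vehicle and 100% = vehicle without agonist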
Target sequence (P48145 whole entry, looked up): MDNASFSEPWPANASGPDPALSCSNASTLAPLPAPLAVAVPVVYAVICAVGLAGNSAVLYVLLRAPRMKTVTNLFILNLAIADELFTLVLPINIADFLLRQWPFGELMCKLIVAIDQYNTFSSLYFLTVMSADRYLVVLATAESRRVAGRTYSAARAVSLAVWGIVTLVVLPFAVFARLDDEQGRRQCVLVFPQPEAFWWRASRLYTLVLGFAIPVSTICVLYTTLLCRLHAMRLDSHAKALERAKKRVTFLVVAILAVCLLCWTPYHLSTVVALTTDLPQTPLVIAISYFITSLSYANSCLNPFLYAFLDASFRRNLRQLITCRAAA
TAAR1 ag: human TAAR1 agonists, primary screen, Fluo-8 calcium fluorescence, CHO RD-HGA16 cells | Trace amine-associated receptor 1 (Homo sapiens), Q96RJ0 | vehicle wells 0%, saturating PEA agonist 100% | activation, % at 3 µM | hit rate 0.99% among 360,000 | AID 624467, 2012;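 active means activation above the mean activation of all test compounds in the run plus 3 SD, cut at about 38% in these data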
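Assay system – CHO-derived RD-HGA16 cells with stable Gα16 and human TAAR1 · Compound dosing – one-point dosing at 3 µM (nominal) · Incubation – 17-24 h seeding, 75 min 37 °C dye, 30 min RT · Measured by – kinetic Fluo-8 calcium fluorescence · Control set – DMSO vehicle as 0%, PEA at EC100 as 100% · Repeats – single well for each compound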
TAAR1 antagonist: human TAAR1 antagonists, primary screen, Fluo-8 calcium fluorescence, CHO RD-HGA16 cells | Trace amine-associated receptor 1 (Homo sapiens), Q96RJ0 | antagonist | inhibition, % at 3 µM | hit rate 1.5% among 360,000;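 active means inhibition above a per-plate cutoff, the mean inhibition of test compounds on that plate plus 3 SD, cut at about 49% in these data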;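 further: 0% = DMSO plus EC80 beta-PEA response and 100% = DMSO alone without agonist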
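Assay system: RD-HGA16 CHO cells with stable hTAAR1 and Gα16 / Reagent: EC80 β-phenethylamine stimulus / Doses: 3 µM, single point / Timing: dye loading 75 min at 37 °C, then 30 min room temperature / Measured by: Fluo-8 intracellular calcium dye fluorescence, real-time kinetic reads / Controls: vehicle wells and EC80 agonist wells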
GPR7 antag cf: GPR7 receptor antagonists, confirmation, cell-based, fluorescence, single concentration; shares compounds with GPR7 antag; GPR7-expressing cells, calcium fluorescence antagonist mode; inhibition, % at 4.4 µM; hit rate 52% among 2,400; AID 1952, 2009; in the data active means inhibition above about 24%;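 further: stimulated with the GPR7 agonist NPW; 0% = agonist plus vehicle and 100% = vehicle alone without agonist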
MCHR1 antag: MCHR1 antagonists in cells, counter-screen for GPR7 antagonist project, cell-based, fluorescence, human. inhibition, % at 4.4 µM. MCHR1-expressing cells, fluorescence antagonist assay. shares compounds with GPR7 antag. hit rate 62% among 2,400; in the data active means inhibition above about 22%;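 further: 0% = vehicle with agonist and 100% = vehicle without agonist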
* = called active by the depositor; · = no result given. Hits are enriched below; roughly 3.4% of the tested compounds scored in any of these assays.

SMILES	TRPN1 ag	TRPML3 agonist	LANA-H2A inh	GPR7 antag	TAAR1 ag	TAAR1 antagonist	GPR7 antag cf	MCHR1 antag
CCCCC(OC(=O)CN1C(=O)COc2ccccc21)C(=O)NC1CCCCC1 (stereo not given)	·	·	-1	31*	5	-14	38*	24*
Cc1ccc(C(=O)N/N=C/c2ccoc2)cc1C	·	·	6	26*	0	-5	4	6
Nc1c(C(=O)NCc2ccc3c(c2)OCO3)c2nc3ccccc3nc2n1CCCN1CCOCC1	2	2	-2	23*	21	42	49*	51*
COc1ccccc1Cn1c(=S)[nH]c2cc(C(=O)N3CCC(C(N)=O)CC3)ccc2c1=O	·	·	-3	25*	3	-20	7	12
c1ccc(-c2csc3ncnc(NCC4COc5ccccc5O4)c23)cc1 (stereo not given)	-1	0	3	50*	0	39	54*	63*
O=C(NCCc1ccccc1)/C(=C\c1ccc([N+](=O)[O-])cc1)NC(=O)c1ccco1	·	·	-3	8	34	-6	·	·
O=[N+]([O-])c1ccc(O)c(-c2cc(C(F)(F)F)nc(-c3ccccc3)n2)c1	·	·	-1	44*	11	14	72*	60*
CCN1/C(=C/c2ccc3cc(C)ccc3[n+]2CC)Sc2cc(C)c(C)cc21	49*	20*	·	28*	14	18	30*	14
Cc1cccc(CSCCNC(=O)CSCc2ccc([N+](=O)[O-])cc2)c1	-1	-1	-7	53*	1	22	36*	73*
CN(C)c1ccc(Nc2ccc([N+](=O)[O-])cn2)cc1	·	·	-5	24*	-4	-13	41*	19
COC(=O)c1cc(NC(=O)Nc2cccc(Cl)c2)ccc1Cl	16	8	2	33*	10	60*	52*	77*
C#CCNC(=O)C[C@H]1C[C@@]2(C(=O)OC)C(=C[C@H](C(C)(C)C)O[C@@H]2C)N(Cc2ccc3c(c2)OCO3)C1=O	·	·	·	·	7	-20	·	·
COCc1[nH]nc2c1C(c1ccc3c(c1)OCO3)N(Cc1ccccc1)C2=O (stereo not given)	·	·	·	·	1	9	·	·
O=C(NCc1ccco1)c1cnn2c1NC(c1ccccc1)CC2C(F)(F)F (stereo not given)	0	0	2	-1	13	5	·	·
Cc1cccc(C(=O)NCCc2ccccc2)c1	·	·	0	-5	6	-17	·	·
O=C(CCCN1C(=O)c2cccnc2C1=O)Nc1ccccc1F	-1	-1	-1	5	2	-30	·	·
COC(=O)[C@@]12C[C@@H](CC(=O)N3CCN(C(=O)c4ccco4)CC3)C(=O)N(Cc3cccc4ccccc34)C1=CCC(C)(C)C2	·	·	·	·	12	11	·	·
COc1ccc(S(=O)(=O)N(C)c2ccc(C(=O)NC3CC3)cc2)cc1	·	·	-1	-2	3	-14	·	·
O=C(Nc1ccc(N2CCN(C(=O)c3ccccc3)CC2)cc1)c1ccc(Br)o1	2	0	1	38*	13	32	39*	32*
CCOC(=O)CSc1nc2c(sc(=S)n2Cc2ccco2)c(=O)n1-c1ccccc1	-2	-1	-2	22*	7	7	17	45*
CCOc1ccc(NC(=O)CN(C)C(=O)c2cc(-c3cccs3)nn2-c2ccccc2)cc1OCC	·	·	0	·	0	27	·	·
COC(=O)CNC(c1ccccc1)c1cc(Br)ccc1NC(=O)OCc1ccccc1 (stereo not given)	3	1	5	-13	2	13	·	·
